Results on one molecule are retold here after ChEMBL document CHEMBL4765360, “Design, synthesis and biological evaluation of novel potent STAT3 inhibitors based on BBI608 for cancer therapy” (Eur J Med Chem, 2020).

Structures are written as SMILES. Active and inactive are the calls of the source. No cut-off for these calls is given here.

In assay [1] the target is T1, Signal transducer and activator of transcription 3 (Homo sapiens, UniProt P40763). Put plainly: Inhibition of STAT3 in human MDA-MB-231 cells assessed as reduction in STAT3 Y705 phosphorylation in nucleus at 3 uM incubated for 24 hrs by immunofluorescence staining based fluorescence microscopy. The format is subcellular. An outline of the steps:
(§1)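 MDA-MB-231 cells at 1×10^4 per dish, adhered overnight, then exposed to 3.0 µM for 24 h. Fixed in 4% paraformaldehyde and permeabilized with 0.5% Triton X-100. Blocked in 5% BSA for 1 h. Anti-p-STAT3 primary overnight at 4 °C, then Alexa Fluor 546 anti-rabbit for 1 h at RT. Hoechst nuclear stain; imaged by fluorescence microscopy.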

In assay [2] the test system is MDA-MB-231. Put plainly: Induction of cell cycle arrest in human MDA-MB-231 cells assessed as G2/M phase accumulation at 2 uM incubated for 24 hrs by PI staining based flow cytometry analysis (reference value: 15.80 %). Type of assay: functional. For orientation: A flow cytometer gives signals particle by particle.
For assay [3], the system named is MDA-MB-231. In words: Antitumor activity against human MDA-MB-231 cells xenografted in BALB/c mouse assessed as reduction in tumor growth at 5 mg/kg, ip administered once daily for 21 days and measured on day 21 relative to control. The note with it: MDA-MB-231, ip, 504 h, time 21 day, read-out: TGI. The format is functional. An outline of the steps:
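Female BALB/c nude mice, 5 weeks old (16–18 g), were given 5×10^6 MDA-MB-231 cells subcutaneously. At ~50 mm³, mice were randomized to three groups (n=6): vehicle, 5 or 10 mg/kg i.p. daily for 21 days. Tumor volume (length×width²/2) was measured every 3 days and body weight recorded. Tumors were excised and weighed at the end. TGI derived versus control; mean ± SEM.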
In general terms: Xenograft models place foreign cells or tissue in a host animal.

Assay [4] has as its target T1, Signal transducer and activator of transcription 3. In words: Inhibition of STAT3 in human MDA-MB-231 cells assessed as reduction in STAT3 Y705 phosphorylation incubated for 24 hrs by Western blot analysis. The note with it: dose 0.75-3 µM. The format is cell-based. Put shortly: (§2)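 MDA-MB-231 cells treated with a range of concentrations for 24 h. RIPA lysates with PMSF, 40 µg protein/lane, on 10% SDS-PAGE, then PVDF. Blocked in 5% milk/TBST for 2 h. Primary antibodies to STAT3, p-STAT3(Y705), STAT1, p-STAT1(Y701), c-Myc and Cyclin D1 overnight at 4 °C; GAPDH as loading control. HRP secondary for 1 h; ECL detection.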
(In general: A western blot detects proteins with antibodies after separation by electrophoresis.)

The subject of assay [5] is MDA-MB-231. Put plainly: Induction of cell cycle arrest in human MDA-MB-231 cells assessed as G2/M phase accumulation at 4 uM incubated for 24 hrs by PI staining based flow cytometry analysis (reference value: 15.80 %). Type of assay: functional.
Assay [6] concerns MDA-MB-231. In words: Induction of apoptosis in human MDA-MB-231 cells assessed as early apoptotic cells at 1 uM incubated for 24 hrs by annexin V-FITC and PI staining based flow cytometry analysis (reference value: 2.69 %). Type of assay: functional.
The test system of assay [7] is MDA-MB-231. In words: Induction of apoptosis in human MDA-MB-231 cells assessed as necrotic cells at 4 uM incubated for 24 hrs by annexin V-FITC and PI staining based flow cytometry analysis (reference value: 0.23 %). The format is functional.
For assay [8], the system named is MDA-MB-231. In words: Induction of apoptosis in human MDA-MB-231 cells assessed as viable cells at 2 uM incubated for 24 hrs by annexin V-FITC and PI staining based flow cytometry analysis (reference value: 93.37 %). Type of assay: functional. The note with it: read-out: Activity.
Assay [9] relates to MDA-MB-231. In words: Induction of cell cycle arrest in human MDA-MB-231 cells assessed as G0/G1 phase accumulation at 2 uM incubated for 24 hrs by PI staining based flow cytometry analysis (reference value: 57.99 %). Type of assay: functional.
The target of assay [10] is T1, Signal transducer and activator of transcription 3. Put plainly: Inhibition of STAT3 in human MDA-MB-231 cells assessed as reduction in STAT3 Y705 phosphorylation in cytoplasm at 3 uM incubated for 24 hrs by immunofluorescence staining based fluorescence microscopy. Type of assay: subcellular. An outline of the steps:
as §1

In assay [11] the test system is MDA-MB-231. In words: Induction of apoptosis in human MDA-MB-231 cells assessed as early apoptotic cells at 4 uM incubated for 24 hrs by annexin V-FITC and PI staining based flow cytometry analysis (reference value: 2.69 %). The format is functional.
The test system of assay [12] is MDA-MB-231. Put plainly: Induction of cell cycle arrest in human MDA-MB-231 cells assessed as S phase accumulation at 2 uM incubated for 24 hrs by PI staining based flow cytometry analysis (reference value: 26.21 %). Type of assay: functional.
Assay [13] deals with MDA-MB-231. In words: Induction of apoptosis in human MDA-MB-231 cells assessed as late apoptotic cells at 1 uM incubated for 24 hrs by annexin V-FITC and PI staining based flow cytometry analysis (reference value: 3.72 %). The format is functional.
Assay [14] deals with MDA-MB-231. Put plainly: Induction of cell cycle arrest in human MDA-MB-231 cells assessed as G2/M phase accumulation at 1 uM incubated for 24 hrs by PI staining based flow cytometry analysis (reference value: 15.80 %). Type of assay: functional.
Assay [15] deals with MDA-MB-231. In words: Induction of apoptosis in human MDA-MB-231 cells assessed as necrotic cells at 1 uM incubated for 24 hrs by annexin V-FITC and PI staining based flow cytometry analysis (reference value: 0.23 %). Type of assay: functional.
The target in assay [16] is T2, Signal transducer and activator of transcription 1-alpha/beta (Homo sapiens) (UniProt P42224).
T2 sequence (whole entry): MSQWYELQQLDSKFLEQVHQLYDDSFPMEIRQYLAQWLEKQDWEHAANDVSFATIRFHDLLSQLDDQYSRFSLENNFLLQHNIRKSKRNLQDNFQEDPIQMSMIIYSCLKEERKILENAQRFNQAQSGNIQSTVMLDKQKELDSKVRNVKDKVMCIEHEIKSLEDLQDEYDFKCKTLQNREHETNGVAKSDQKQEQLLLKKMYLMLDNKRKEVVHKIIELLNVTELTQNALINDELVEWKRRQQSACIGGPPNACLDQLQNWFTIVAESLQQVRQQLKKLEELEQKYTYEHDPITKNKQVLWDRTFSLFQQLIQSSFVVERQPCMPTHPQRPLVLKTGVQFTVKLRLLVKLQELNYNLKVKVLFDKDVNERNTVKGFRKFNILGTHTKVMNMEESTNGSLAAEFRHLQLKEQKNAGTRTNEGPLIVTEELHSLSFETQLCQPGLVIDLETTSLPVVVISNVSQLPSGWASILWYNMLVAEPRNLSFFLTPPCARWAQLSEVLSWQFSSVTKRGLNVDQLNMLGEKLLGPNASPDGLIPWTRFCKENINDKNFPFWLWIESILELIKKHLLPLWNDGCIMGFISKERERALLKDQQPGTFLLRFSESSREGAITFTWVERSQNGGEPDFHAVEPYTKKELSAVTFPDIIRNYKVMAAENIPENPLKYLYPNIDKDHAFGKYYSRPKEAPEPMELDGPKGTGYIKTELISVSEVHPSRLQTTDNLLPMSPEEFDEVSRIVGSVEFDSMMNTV
In words: Inhibition of STAT1 in human MDA-MB-231 cells assessed as reduction in STAT1 Y701 phosphorylation at 0.75 to 3 uM incubated for 24 hrs by Western blot analysis. Type of assay: cell-based. The settings on record: dose 0.75-3 µM. An outline of the steps:
as §2

Assay [17] has as its system MDA-MB-231. In words: Induction of apoptosis in human MDA-MB-231 cells incubated for 24 hrs by annexin V-FITC and PI staining based flow cytometry analysis. The format is functional, cell-based. The note with it: dose 1-4 µM.
In assay [18] the test system is MDA-MB-231. In words: Induction of apoptosis in human MDA-MB-231 cells assessed as early apoptotic cells at 2 uM incubated for 24 hrs by annexin V-FITC and PI staining based flow cytometry analysis (reference value: 2.69 %). Type of assay: functional.

T1 sequence (P40763 whole entry): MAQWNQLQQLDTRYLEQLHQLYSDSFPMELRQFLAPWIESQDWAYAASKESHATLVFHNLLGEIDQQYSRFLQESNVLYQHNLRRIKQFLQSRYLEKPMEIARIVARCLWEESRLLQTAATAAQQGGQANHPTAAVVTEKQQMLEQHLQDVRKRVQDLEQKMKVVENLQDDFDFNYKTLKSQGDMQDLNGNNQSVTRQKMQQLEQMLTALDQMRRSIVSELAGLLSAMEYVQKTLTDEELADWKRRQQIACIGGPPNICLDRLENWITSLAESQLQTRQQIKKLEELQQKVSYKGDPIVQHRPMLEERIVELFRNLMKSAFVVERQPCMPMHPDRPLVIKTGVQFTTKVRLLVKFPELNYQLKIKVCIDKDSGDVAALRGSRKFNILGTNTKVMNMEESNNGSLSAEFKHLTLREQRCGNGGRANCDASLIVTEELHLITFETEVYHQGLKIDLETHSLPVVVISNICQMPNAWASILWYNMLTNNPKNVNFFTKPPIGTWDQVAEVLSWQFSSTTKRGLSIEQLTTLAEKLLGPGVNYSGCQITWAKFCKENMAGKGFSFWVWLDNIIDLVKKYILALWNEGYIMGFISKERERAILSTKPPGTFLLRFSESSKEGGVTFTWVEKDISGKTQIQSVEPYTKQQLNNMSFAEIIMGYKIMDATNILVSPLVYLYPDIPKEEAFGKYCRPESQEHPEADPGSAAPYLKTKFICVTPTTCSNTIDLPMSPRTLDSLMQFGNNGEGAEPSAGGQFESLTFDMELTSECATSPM

`COc1ccc(NC2=CC(=O)c3cc(C(C)=O)oc3C2=O)cc1`: the inhibition result in assay [1] and in assay [10] was “Active” each time. The Activity with MDA-MB-231 [2] came to 13.3%; in the assay with MDA-MB-231 [5], 7.52%; in the assay on MDA-MB-231 [6], 5.21%; in the assay with MDA-MB-231 [7], 0.77%; with MDA-MB-231 [9] it was 40.49%; in the assay on MDA-MB-231 [11], 10.25%. Moreover, the Activity was 46.21% with MDA-MB-231 [12]; 6.51% with MDA-MB-231 [13]; 16.27% with MDA-MB-231 [14]; 0.41% in the assay on MDA-MB-231 [15]; “Dose-dependent effect” in the assay on MDA-MB-231 [17]; 4.69% with MDA-MB-231 [18]. The inhibition in vivo at 5 mg/kg/day in the assay on MDA-MB-231 [3] came out at 8.42%. Besides, the inhibition entry in assay [4] was “Dose-dependent effect”. The viability at 2 µM in the assay on MDA-MB-231 [8] amounted to 82.2%. Moreover, the inhibition result in [16] was “inactive”.
